Key:
KM12 = assay: Cytotoxicity against human KM12 cells after 48 hrs by sulforhodamine B assay; format: functional; settings: KM12, 48 h
SK-OV-3 = assay: Cytotoxicity against human SKOV3 cells after 48 hrs by sulforhodamine B assay; format: functional; settings: SK-OV-3, 48 h
[1] = Cell cycle arrest in mouse DA1-3b cells assessed as accumulation at G1 phase at 10^-5 M after 24 hrs using propidium iodide staining by cytofluorometry (reference value: 52.2 %); format: functional, cell-based
Summary of the method: (§1)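 DA1-3b murine leukemia cells were exposed to the compound for 24 h. They were then stained in a solution containing propidium iodide (50 µg/mL) and RNase A (0.5 mg/mL) and analysed on a FACScan cytofluorometer. The percentage of cells in each cell-cycle phase was reported, with several compound concentrations tested.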

MDA-MB-231 = assay: Cytotoxicity against human MDA-MB-231/ATCC cells after 48 hrs by sulforhodamine B assay; format: functional; settings: MDA-MB-231, 48 h
RXF 393 = assay: Cytotoxicity against human RXF393 cells after 48 hrs by sulforhodamine B assay; format: functional; settings: RXF 393, 48 h
[2] = Cell cycle arrest in mouse DA1-3b cells assessed as accumulation at sub-G1 phase at 10^-5 M after 24 hrs using propidium iodide staining by cytofluorometry (reference value: 0.7 %); format: functional, cell-based; summary of the method: as §1
MDA-MB-468 = assay: Cytotoxicity against human MDA-MB-468 cells after 48 hrs by sulforhodamine B assay; format: functional; settings: MDA-MB-468, 48 h
[3] = Cell cycle arrest in mouse DA1-3b cells assessed as accumulation at S phase at 10^-5 M after 24 hrs using propidium iodide staining by cytofluorometry (reference value: 28.0 %); format: functional, cell-based; summary of the method: as §1
HCT-15 = assay: Cytotoxicity against human HCT15 cells after 48 hrs by sulforhodamine B assay; format: functional; settings: HCT-15, 48 h
OVCAR-5 = assay: Cytotoxicity against human OVCAR5 cells after 48 hrs by sulforhodamine B assay; format: functional; settings: OVCAR-5, 48 h
NCI-H322M = assay: Cytotoxicity against human NCI-H322M cells after 48 hrs by sulforhodamine B assay; format: functional
[4] = Cell cycle arrest in mouse DA1-3b cells assessed as accumulation at sub-G1 phase at 10^-6 M after 24 hrs using propidium iodide staining by cytofluorometry (reference value: 0.7 %); format: functional, cell-based; summary of the method: as §1
NCI-H522 = assay: Cytotoxicity against human NCI-H522 cells after 48 hrs by sulforhodamine B assay; format: functional; settings: NCI-H522, 48 h
UACC-62 = assay: Cytotoxicity against human UACC62 cells after 48 hrs by sulforhodamine B assay; format: functional; settings: UACC-62, 48 h
[5] = Cell cycle arrest in mouse DA1-3b cells assessed as accumulation at G2/M phase at 10^-5 M after 24 hrs using propidium iodide staining by cytofluorometry (reference value: 18.0 %); format: functional, cell-based; summary of the method: as §1
[6] = Cell cycle arrest in mouse DA1-3b cells assessed as accumulation at S phase at 10^-4 M after 24 hrs using propidium iodide staining by cytofluorometry (reference value: 28.0 %); format: functional, cell-based; summary of the method: as §1
NCI-H460 = assay: Cytotoxicity against human NCI-H460 cells after 48 hrs by sulforhodamine B assay; format: functional; settings: NCI-H460, 48 h
Hs-578T = assay: Cytotoxicity against human HS578T cells after 48 hrs by sulforhodamine B assay; format: functional
HCT-116 = assay: Cytotoxicity against human HCT116 cells after 48 hrs by sulforhodamine B assay; format: functional; settings: HCT-116, 48 h
[7] = Cell cycle arrest in mouse DA1-3b cells assessed as accumulation at G1 phase at 10^-6 M after 24 hrs using propidium iodide staining by cytofluorometry (reference value: 52.2 %); format: functional, cell-based; summary of the method: as §1
SF-268 = assay: Cytotoxicity against human SF268 cells after 48 hrs by sulforhodamine B assay; format: functional; settings: SF-268, 48 h
[8] = Inhibition of bovine brain tubulin polymerization after 30 mins by turbidimetry analysis; design: species or system Bos taurus
Summary of the method: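 Lyophilized bovine brain tubulin (97%) reconstituted to 5 mg/mL in 80 mM PIPES pH 6.9, 2 mM MgCl₂, 0.5 mM EGTA, 1.0 mM GTP and 5% glycerol. Compound in DMSO was added to this solution in a quartz cuvette at 0 °C. Assembly was followed as the rise in absorbance at 340 nm at 37 °C. IC₅₀ is the molar concentration halving the extent of assembly after 30 min.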

MCF7 = assay: Cytotoxicity against human MCF7 cells after 48 hrs by sulforhodamine B assay; format: functional; settings: MCF7, 48 h
OVCAR-4 = assay: Cytotoxicity against human OVCAR4 cells after 48 hrs by sulforhodamine B assay; format: functional; settings: OVCAR-4, 48 h
SK-MEL-28 = assay: Cytotoxicity against human SK-MEL-28 cells after 48 hrs by sulforhodamine B assay; format: functional; settings: SK-MEL-28, 48 h
OVCAR-3 = assay: Cytotoxicity against human OVCAR3 cells after 48 hrs by sulforhodamine B assay; format: functional; settings: OVCAR-3, 48 h
CCRF-CEM = assay: Cytotoxicity against human CCRF-CEM cells after 48 hrs by sulforhodamine B assay; format: functional
A498 = assay: Cytotoxicity against human A498 cells after 48 hrs by sulforhodamine B assay; format: functional; settings: A498, 48 h
A549 [9] = assay: Cytotoxicity against human A549 cells after 48 hrs by sulforhodamine B assay; format: functional; settings: A549, 48 h
[10] = Cell cycle arrest in mouse DA1-3b cells assessed as accumulation at G1 phase at 10^-4 M after 24 hrs using propidium iodide staining by cytofluorometry (reference value: 52.2 %); format: functional, cell-based; summary of the method: as §1
SK-MEL-2 = assay: Cytotoxicity against human SK-MEL-2 cells after 48 hrs by sulforhodamine B assay; format: functional; settings: SK-MEL-2, 48 h
COLO 205 = assay: Cytotoxicity against human COLO205 cells after 48 hrs by sulforhodamine B assay; format: functional; settings: COLO 205, 48 h
DU-145 = assay: Cytotoxicity against human DU145 cells after 48 hrs by sulforhodamine B assay; format: functional; settings: DU-145, 48 h
SF-539 = assay: Cytotoxicity against human SF539 cells after 48 hrs by sulforhodamine B assay; format: functional; settings: SF-539, 48 h
HT-29 = assay: Cytotoxicity against human HT29 cells after 48 hrs by sulforhodamine B assay; format: functional; settings: HT-29, 48 h
HL-60 = assay: Cytotoxicity against human HL60 cells after 48 hrs by sulforhodamine B assay; format: functional; settings: HL-60, 48 h
[11] = Cell cycle arrest in mouse DA1-3b cells assessed as accumulation at sub-G1 phase at 10^-4 M after 24 hrs using propidium iodide staining by cytofluorometry (reference value: 0.7 %); format: functional, cell-based; summary of the method: as §1
[12] = Cell cycle arrest in mouse DA1-3b cells assessed as accumulation at S phase at 10^-6 M after 24 hrs using propidium iodide staining by cytofluorometry (reference value: 28.0 %); format: functional, cell-based; summary of the method: as §1
K562 = assay: Cytotoxicity against human K562 cells after 48 hrs by sulforhodamine B assay; format: functional; settings: K562, 48 h
[13] = Cell cycle arrest in mouse DA1-3b cells assessed as accumulation at G2/M phase at 10^-6 M after 24 hrs using propidium iodide staining by cytofluorometry (reference value: 18.0 %); format: functional, cell-based; summary of the method: as §1
[14] = Cell cycle arrest in mouse DA1-3b cells assessed as accumulation at G2/M phase at 10^-4 M after 24 hrs using propidium iodide staining by cytofluorometry (reference value: 18.0 %); format: functional, cell-based; summary of the method: as §1
EKVX = assay: Cytotoxicity against human EKVX cells after 48 hrs by sulforhodamine B assay; format: functional
A549 [15] = assay: Cytotoxicity against human A549/ATCC cells after 48 hrs by sulforhodamine B assay; format: functional; settings: A549, 48 h
HCC 2998 = assay: Cytotoxicity against human HCC2998 cells after 48 hrs by sulforhodamine B assay; format: functional; settings: HCC 2998, 48 h
[16] = Cell cycle arrest in mouse DA1-3b cells assessed as accumulation at G2/M phase after 24 hrs using propidium iodide staining by cytofluorometry; format: functional, cell-based; summary of the method: as §1
CAKI-1 = assay: Cytotoxicity against human Caki1 cells after 48 hrs by sulforhodamine B assay; format: functional; settings: CAKI-1, 48 h
MDA-MB-435 = assay: Cytotoxicity against human MDA-MB-435 cells after 48 hrs by sulforhodamine B assay; format: functional; settings: MDA-MB-435, 48 h
NCI/ADR-RES = assay: Cytotoxicity against human NCI/ADR-RES cells after 48 hrs by sulforhodamine B assay; format: functional
SF-295 = assay: Cytotoxicity against human SF295 cells after 48 hrs by sulforhodamine B assay; format: functional; settings: SF-295, 48 h
UO-31 = assay: Cytotoxicity against human UO31 cells after 48 hrs by sulforhodamine B assay; format: functional; settings: UO-31, 48 h
M14 = assay: Cytotoxicity against human M14 cells after 48 hrs by sulforhodamine B assay; format: functional; settings: M14, 48 h
SN12C = assay: Cytotoxicity against human SN12C cells after 48 hrs by sulforhodamine B assay; format: functional

## COc1ccc(C(=O)c2cc(OC)c(OC)c(OC)c2)c(OC)c1O
KM12
  GI50: < 10 nM
SK-OV-3
  GI50: 89.6 nM
[1]
  Activity: 24.7%
MDA-MB-231
  GI50: 24.6 nM
RXF 393
  GI50: 15.9 nM
[2]
  Activity: 30%
MDA-MB-468
  GI50: 249 nM
[3]
  Activity: 11.8%
HCT-15
  GI50: 10.6 nM
OVCAR-5
  GI50: 651 nM
NCI-H322M
  GI50: < 10 nM
[4]
  Activity: 17.5%
NCI-H522
  GI50: < 10 nM
UACC-62
  GI50: 27.3 nM
[5]
  Activity: 32.9%
[6]
  Activity: 11.6%
NCI-H460
  GI50: 50.7 nM
Hs-578T
  GI50: < 10 nM
HCT-116
  GI50: 32 nM
[7]
  Activity: 21.5%
SF-268
  GI50: 21.1 nM
[8]
  IC50: 3200 nM
MCF7
  GI50: 26.4 nM
OVCAR-4
  GI50: 73 nM
SK-MEL-28
  GI50: 9460 nM
OVCAR-3
  GI50: 22.2 nM
CCRF-CEM
  GI50: 28.8 nM
A498
  GI50: 2720 nM
A549 [9]
  GI50: 41.3 nM
[10]
  Activity: 26.1%
SK-MEL-2
  GI50: 26.6 nM
COLO 205
  GI50: 6200 nM
DU-145
  GI50: 20.9 nM
SF-539
  GI50: 15.1 nM
HT-29
  GI50: 3460 nM
HL-60
  GI50: 23.5 nM
[11]
  Activity: 36.5%
[12]
  Activity: 13.1%
K562
  GI50: < 10 nM
[13]
  Activity: 47.2%
[14]
  Activity: 25.3%
EKVX
  GI50: 611 nM
A549 [15]
  GI50: 41.3 nM
HCC 2998
  GI50: 211 nM
[16]
  Activity: Dose-dependent effect
CAKI-1
  GI50: 120 nM
MDA-MB-435
  GI50: < 10 nM
NCI/ADR-RES
  GI50: < 10 nM
SF-295
  GI50: 19.9 nM
UO-31
  GI50: 48.9 nM
M14
  GI50: < 10 nM
SN12C
  GI50: 46.9 nM
